Measurements published in ChEMBL document CHEMBL4680121, “Development of (4-methoxyphenyl)-1H-tetrazol-5-amine regioisomers as a new class of selective antitubercular agents” (Eur J Med Chem, 2020).

How the values were obtained:
Type in all cases: functional
[1] = system: Mycobacterium tuberculosis; assay: Antitubercular activity against PAS/INH/EMB/RMP-resistant Mycobacterium tuberculosis Spec.210 assessed as inhibition of microbial growth by classical test tube method
In short: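 Classical test-tube serial dilution in Youmans' modified Proskauer–Beck liquid medium with 10% bovine serum. Inoculum came from 14-day-old cultures. Compounds were given as DMSO solutions (stock 10 mg/ml), diluted geometrically in medium to 3.1–100 µg/ml, and incubated at 37 °C. MIC is the minimum concentration inhibiting growth relative to a no-compound control.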

[2] = system: Mycobacterium tuberculosis; assay: Antitubercular activity against PAS/INH/EMB/RMP-resistant Mycobacterium tuberculosis Spec.210 assessed as inhibition of microbial growth incubated for 1 week by MABA method; details: Mycobacterium tuberculosis, 210, 168 h; time 1 weeks
In short: (§1)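 Microplate Alamar Blue assay in Middlebrook 7H9 broth with 10% OADC. Inoculum from fresh LJ culture was adjusted to McFarland 1 and diluted 1:20. DMSO stocks were two-fold serially diluted to final 0.125–512 µg/ml, with growth and sterile controls. Plates ran 1 week at 37 °C, then Alamar blue was added for 24 h. MIC is the lowest concentration preventing the blue-to-pink change.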

[3] = system: Mycobacterium tuberculosis; assay: Antitubercular activity against INH-resistant Mycobacterium tuberculosis Spec.800 harboring InhA promoter mutation assessed as inhibition of microbial growth incubated for 1 week by MABA method; details: time 1 weeks; in short: as §1
[4] = system: Mycobacterium tuberculosis; assay: Potency index, Ratio of rifampicin MIC to test compound MIC for antitubercular activity against PAS/INH/EMB/RMP-resistant Mycobacterium tuberculosis Spec.210 assessed as inhibition of microbial growth incubated for 1 week by MABA method; details: time 1 weeks
[5] = system: Mycobacterium tuberculosis; assay: Potency index, Ratio of ethambutol MIC to test compound MIC for antitubercular activity against PAS/INH/EMB/RMP-resistant Mycobacterium tuberculosis Spec.210 assessed as inhibition of microbial growth incubated for 1 week by MABA method; details: time 1 weeks
[6] = system: Mycobacterium tuberculosis; assay: Potency index, Ratio of isoniazid MIC to test compound MIC for antitubercular activity against PAS/INH/EMB/RMP-resistant Mycobacterium tuberculosis Spec.210 assessed as inhibition of microbial growth incubated for 1 week by MABA method; details: time 1 weeks
[7] = system: Mycobacterium tuberculosis; assay: Potency index, Ratio of streptomycin MIC to test compound MIC for antitubercular activity against PAS/INH/EMB/RMP-resistant Mycobacterium tuberculosis Spec.210 assessed as inhibition of microbial growth incubated for 1 week by MABA method; details: time 1 weeks

SMILES | MIC [1] [µg/mL] | MIC [2] [µg/mL] | MIC [3] [µg/mL] | Ratio [4] | Ratio [5] | Ratio [6] | Ratio [7]
COc1ccc(NC(S)=Nc2ccc(F)cc2)cc1 | 100 |  |  |  |  |  | 
COc1ccc(NC(=S)Nc2cccc(Cl)c2)cc1 | 100 |  |  |  |  |  | 
COc1ccc(Nc2nnnn2-c2ccc(Cl)cc2)cc1 |  | 8 | 128 | 2 | 2 | 2 | 2
COc1ccc(-n2nnnc2Nc2ccccc2Br)cc1 |  | 64 | 512 |  |  |  | 
COc1ccc(-n2nnnc2Nc2ccccc2F)cc1 |  | 16 |  |  |  |  | 
COc1ccc(Nc2nnnn2-c2cccc(Cl)c2)cc1 |  | 8 | 128 | 2 | 2 | 2 | 2
COc1ccc(-n2nnnc2Nc2cccc(F)c2)cc1 |  | 8 | 256 | 2 | 2 | 2 | 2
COc1ccc(-n2nnnc2Nc2cccc(Cl)c2)cc1 |  | 32 | 256 |  |  |  | 
COc1ccc(-n2nnnc2Nc2ccccc2Cl)cc1 |  | 8 | 256 | 2 | 2 | 2 | 2
COc1ccc(-n2nnnc2Nc2ccc(Cl)cc2)cc1 |  | 16 | 256 |  |  |  | 
COc1ccc(NC(=S)Nc2ccc(Cl)cc2)cc1 | 50 |  |  |  |  |  | 
COc1ccc(Nc2nnnn2-c2ccccc2F)cc1 |  | 16 |  |  |  |  | 
COc1ccc(-n2nnnc2Nc2ccc(F)cc2)cc1 |  | 32 | 512 |  |  |  | 
COc1ccc(NC(=S)Nc2cccc(Br)c2)cc1 | 50 |  |  |  |  |  | 
COc1ccc(NC(=S)Nc2ccccc2Br)cc1 | 50 |  |  |  |  |  | 
COc1ccc(Nc2nnnn2-c2ccccc2Br)cc1 |  | 16 | 256 |  |  |  | 
COc1ccc(NC(=S)Nc2ccc(Br)cc2)cc1 | > 100 |  |  |  |  |  | 
COc1ccc(NC(=S)Nc2ccccc2Cl)cc1 | 50 |  |  |  |  |  | 
COc1ccc(Nc2nnnn2-c2cccc(Br)c2)cc1 |  | 16 | 256 |  |  |  | 
COc1ccc(Nc2nnnn2-c2ccc(Br)cc2)cc1 |  | 16 | 256 |  |  |  | 
COc1ccc(Nc2nnnn2-c2ccc(F)cc2)cc1 |  | 8 | 128 | 2 | 2 | 2 | 2
COc1ccc(NC(=S)Nc2cccc(F)c2)cc1 | 100 |  |  |  |  |  | 
COc1ccc(Nc2nnnn2-c2ccccc2Cl)cc1 |  | 8 | 128 | 2 | 2 | 2 | 2
COc1ccc(Nc2nnnn2-c2cccc(F)c2)cc1 |  | 16 | 256 |  |  |  | 
COc1ccc(NC(=S)Nc2ccccc2F)cc1 | 100 |  |  |  |  |  | 
CC[C@@H](CO)NCCN[C@@H](CC)CO [ETHAMBUTOL] | 50 | 32 | 2 |  |  |  | 
NNC(=O)c1ccncc1 [ISONIAZID] | 12.5 | 16 | 2 |  |  |  | 
CO[C@H]1/C=C/O[C@@]2(C)Oc3c(C)c(O)c4c(O)c(c(/C=N/N5CCN(C)CC5)c(O)c4c3C2=O)NC(=O)/C(C)=C\C=C\[C@H](C)[C@H](O)[C@@H](C)[C@@H](O)[C@@H](C)[C@H](OC(C)=O)[C@@H]1C [RIFAMPIN] | 50 | 32 | 1 |  |  |  | 
CN[C@@H]1[C@H](O[C@H]2[C@H](O[C@H]3[C@H](O)[C@@H](O)[C@H](N=C(N)N)[C@@H](O)[C@@H]3N=C(N)N)O[C@@H](C)[C@]2(O)C=O)O[C@@H](CO)[C@H](O)[C@H]1O [STREPTOMYCIN] | 25 | 16 | 1 |  |  |  | 
